Source: ChEMBL document CHEMBL4715758, “Hit-to-Lead Optimization of a Novel Class of Potent, Broad-Spectrum Trypanosomacides” (J Med Chem, 2016)
The source made the active and inactive calls. The calls are words filed in the database; no cut-off is given here.

Key:
[1] = test system: Trypanosoma brucei brucei; experiment: Antitrypanosomal activity against Trypanosoma brucei brucei Lister 427 strain blood stream forms incubated for 48 hrs by resazurin dye based fluorescence assay; assay type: functional, organism-based; conditions: Lister 427, 48 h
Trypanosoma cruzi [2] = experiment: Antitrypanosomal activity against Trypanosoma cruzi Tulahuen strain trypomastigotes infected in rat H9c2 cells incubated for 72 hrs by DRAQ5 DNA dye based imaging analysis; assay type: functional, organism-based; conditions: H9c2, 72 h
[3] = Selectivity index, ratio of IC50 for cytotoxicity against human HEK293 cells assessed as reduction in cell viability to IC50 for antitrypanosomal activity against Trypanosoma brucei brucei Lister 427 blood stream form; assay type: toxicity, cell-based; conditions: read-out: Ratio IC50
[4] = Selectivity index, ratio of IC50 for cytotoxicity against rat H9c2 cells assessed as reduction in cell viability to IC50 for antitrypanosomal against Trypanosoma cruzi Tulahuen trypomastigotes infected in rat H9c2 cells; assay type: toxicity, cell-based; conditions: read-out: Ratio IC50
[5] = test system: Trypanosoma brucei brucei; experiment: Antitrypanosomal activity against Trypanosoma brucei brucei Lister 427 strain blood stream form assessed as parasite growth inhibition at 10 uM incubated for 48 hrs by resazurin dye based fluorescence assay relative to control; assay type: functional; conditions: for inhibition at 10 µM: Lister 427, 48 h
Summary of the method: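 Alamar Blue (resazurin) growth-inhibition screen against T. b. brucei at 10 μM, the same assay used to find the original hit. Compounds reaching 50% or greater inhibition were then taken into concentration–response testing for IC50.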

Trypanosoma cruzi [6] = experiment: Antitrypanosomal activity against Trypanosoma cruzi Tulahuen strain trypomastigotes infected in rat H9c2 cells at 10 uM incubated for 72 hrs by DRAQ5 DNA dye based imaging analysis relative to control; assay type: functional
[7] = Metabolic stability in human liver microsomes assessed as degradation half-life measured after 60 mins in presence of NADPH generating system by LC-MS analysis; assay type: ADME, Microsome; conditions: read-out: T50
[8] = Intrinsic clearance in human liver microsomes assessed per mg protein measured after 60 mins in presence of NADPH generating system by LC-MS analysis; assay type: ADME, Microsome; conditions: read-out: CLH

SMILES | IC50 [1] | IC50 (Trypanosoma cruzi [2]) | selectivity ratio [3] | selectivity ratio [4] | other results
O=C(NCCc1csc(-c2ccncc2)n1)c1ccccc1 | – | 32 µM | – | – | –
O=C(NCCc1csc(-c2ccccc2)n1)c1cnco1 | – | – | – | – | inhibition at 10 µM [5]: < 50%; inhibition at 10 µM (Trypanosoma cruzi [6]): < 50%
O=C(NCCc1csc(-c2ccc(Cl)cc2)n1)N1CCCCC1 | 1.5 µM | – | 55 | – | –
O=C(NCCc1csc(-c2ccccc2)n1)c1ccoc1 | 0.35 µM | – | 240 | – | –
CC(=O)NCCc1csc(-c2ccccc2)n1 | – | – | – | – | inhibition at 10 µM [5]: < 50%; inhibition at 10 µM (Trypanosoma cruzi [6]): < 50%
O=C(NCCc1csc(-c2ccccc2)n1)c1cccc(O)c1 | – | – | – | – | inhibition at 10 µM [5]: < 50%
O=C(CC1CC2CCC1C2)NCCc1csc(-c2ccccc2)n1 (racemic) | – | – | – | – | inhibition at 10 µM [5]: < 50%
O=C(NCCc1csc(-c2ccccc2)n1)C1CCCC1 | – | – | – | – | half-life [7]: 6 min; microsomal CLint [8]: 296 µL/min/mg
O=C(NCCc1csc(-c2ccccc2)n1)OC1CCCC1 | 0.3 µM | 0.4 µM | 280 | > 125 | –
COc1ccc(-c2nc(CCNC(=O)N3CCCCC3)cs2)cc1 | – | – | – | – | inhibition at 10 µM [5]: > 50%; inhibition at 10 µM (Trypanosoma cruzi [6]): < 50%
O=C(NCCc1csc(-c2ccccc2)n1)c1cccc2ccccc12 | – | – | – | – | inhibition at 10 µM [5]: < 50%
N#Cc1ccccc1C(=O)NCCc1csc(-c2ccccc2)n1 | – | – | – | – | inhibition at 10 µM [5]: < 50%
O=C(NCCc1csc(-c2ccccc2)n1)c1cccs1 | – | 0.4 µM | – | – | –
O=C(NCCc1csc(-c2ccncc2)n1)C1CCCC1 | 9.1 µM | 32 µM | 9 | > 1.5 | –
CC(C)NC(=O)NCCc1csc(-c2ccccc2)n1 | 0.9 µM | 1.6 µM | 93 | > 31 | –
O=C(NCCc1csc(-c2ccccc2)n1)C1CC2C=CC1O2 (racemic) | 5.5 µM | – | 15 | – | –
O=C(NCCc1csc(-c2cccnc2)n1)C1CCCC1 | 6.6 µM | 20 µM | 13 | > 2.5 | –
CC(C)(C)OC(=O)NCCc1csc(-c2ccccc2)n1 | – | – | – | – | inhibition at 10 µM [5]: < 50%

SMILES | IC50 [1] | IC50 (Trypanosoma cruzi [2]) | selectivity ratio [3] | selectivity ratio [4] | other results
CC(C)OC(=O)NCCc1csc(-c2ccccc2)n1 | 0.22 µM | 0.4 µM | 385 | > 125 | –
COc1cccc(-c2nc(CCNC(=O)N3CCCCC3)cs2)c1 | 0.67 µM | – | 62 | – | –
O=C(NCCc1csc(-c2ccccc2)n1)c1ccc(Cl)cc1 | – | – | – | – | inhibition at 10 µM [5]: < 50%
O=C(NCCc1csc(-c2ccccc2)n1)c1ccon1 | 0.74 µM | 2.5 µM | 113 | > 19 | –
O=C(NCCc1csc(-c2ccccc2)n1)OCC1CC1 | 0.97 µM | 3.2 µM | 86 | > 15 | –
O=CNCCc1csc(-c2ccccc2)n1 | – | – | – | – | inhibition at 10 µM [5]: < 50%; inhibition at 10 µM (Trypanosoma cruzi [6]): < 50%
CCC(=O)NCCc1csc(-c2ccccc2)n1 | – | – | – | – | inhibition at 10 µM [5]: < 50%; inhibition at 10 µM (Trypanosoma cruzi [6]): < 50%
O=C(Cc1ccc2c(c1)OCO2)NCCc1csc(-c2ccccc2)n1 | – | 40 µM | – | > 1.2 | inhibition at 10 µM [5]: < 50%
O=C(NCCc1csc(-c2ccccc2)n1)c1cccc(C(F)(F)F)c1 | 11.6 µM | – | 1.8 | – | inhibition at 10 µM (Trypanosoma cruzi [6]): < 50%
COc1ccc(C(=O)NCCc2csc(-c3ccccc3)n2)cc1 | – | – | – | – | inhibition at 10 µM [5]: < 50%
O=C(NCCc1csc(-c2ccccc2)n1)c1cccc(S(F)(F)(F)(F)F)c1 | – | – | – | – | inhibition at 10 µM [5]: < 50%; inhibition at 10 µM (Trypanosoma cruzi [6]): < 50%
O=C(NCCc1csc(-c2ccccc2)n1)c1cccnc1 | – | 2.5 µM | – | – | –
Cc1cccc(C(=O)NCCc2csc(-c3ccccc3)n2)c1 | 3.9 µM | 6.3 µM | 21 | > 7.9 | –
Cc1ccccc1-c1nc(CCNC(=O)N2CCCCC2)cs1 | 0.19 µM | – | 439 | – | –
O=C(Cc1ccccc1)NCCc1csc(-c2ccccc2)n1 | – | – | – | – | inhibition at 10 µM [5]: < 50%
O=C(NCCc1csc(-c2ccccc2)n1)c1cscn1 | 1.2 µM | – | 68 | – | –
O=C(NCCc1csc(-c2ccccn2)n1)c1ccccc1 | – | 6.3 µM | – | – | –

Further lines, with some results ahead:

IC50 [1] | IC50 (Trypanosoma cruzi [2]) | SMILES | selectivity ratio [3] | selectivity ratio [4] | other results
3.3 µM | 3.2 µM | Cc1ccccc1C(=O)NCCc1csc(-c2ccccc2)n1 | 2.5 | > 15 | –
0.28 µM | – | N#Cc1cccc(-c2nc(CCNC(=O)N3CCCCC3)cs2)c1 | 149 | – | –
4.1 µM | 32 µM | O=C(NCCc1csc(-c2ccccc2)n1)c1cnccn1 | 20 | > 1.5 | –
– | 20 µM | O=S(=O)(NCCc1csc(-c2ccccc2)n1)c1ccccc1 | – | – | inhibition [5]: inactive
3.7 µM | – | Cc1ccc(-c2nc(CCNC(=O)N3CCCCC3)cs2)cc1 | 22 | – | –
– | 0.4 µM | N#Cc1ccc(C(=O)NCCc2csc(-c3ccccc3)n2)cc1 | – | > 126 | inhibition at 10 µM [5]: < 50%
3.6 µM | 2 µM | C[Si](C)(C)C#Cc1cccc(C(=O)NCCc2csc(-c3ccccc3)n2)c1 | 2.9 | > 12 | –
4 µM | – | O=C(NCCc1csc(-c2ccccn2)n1)C1CCCC1 | 21 | – | –
– | 0.32 µM | O=C(NCCc1csc(-c2ccccc2)n1)C1CCCCC1 | – | – | –
– | 40 µM | O=C(NCCc1csc(-c2ccccc2)n1)c1ccncc1 | – | – | –
5 µM | – | O=C(NCCc1csc(-c2ccccc2)n1)C1CCOCC1 | 17 | – | –
10.6 µM | 10 µM | COc1ccccc1C(=O)NCCc1csc(-c2ccccc2)n1 | 2 | > 5 | –
0.26 µM | 1 µM | CCN(CC)C(=O)NCCc1csc(-c2ccccc2)n1 | 320 | > 50 | –
0.56 µM | 0.79 µM | N#Cc1ccccc1-c1nc(CCNC(=O)N2CCCCC2)cs1 | 148 | > 63 | –
– | 16 µM | O=C(NCCc1csc(-c2ccccc2)n1)c1ccc2ccccc2c1 | – | > 3.1 | inhibition at 10 µM [5]: < 50%
8.5 µM | 40 µM | CS(=O)(=O)c1cccc(C(=O)NCCc2csc(-c3ccccc3)n2)c1 | 4.9 | > 1.2 | –
– | 2 µM | O=C(NCCc1csc(-c2ccccc2)n1)c1ccco1 | – | – | –
0.5 µM | – | COc1ccccc1-c1nc(CCNC(=O)N2CCCCC2)cs1 | 168 | – | –
1.7 µM | 6.3 µM | CC(C)(C)C(=O)NCCc1csc(-c2ccccc2)n1 | 50 | > 7.9 | –

IC50 [1] | IC50 (Trypanosoma cruzi [2]) | SMILES | selectivity ratio [3] | selectivity ratio [4] | other results
9.6 µM | 32 µM | CC(C)N(C(=O)NCCc1csc(-c2ccccc2)n1)C(C)C | 10 | > 1.5 | –
1.1 µM | – | O=C(NCCc1csc(-c2ccccc2)n1)n1cccc1 | 38 | – | –
2.4 µM | 10 µM | O=C(NCCc1csc(-c2cccs2)n1)C1CCCC1 | 35 | > 5 | –
0.39 µM | 1 µM | CC(C)N(C)C(=O)NCCc1csc(-c2ccccc2)n1 | 212 | > 50 | –
– | 3.2 µM | O=C(NCCc1csc(-c2ccccc2)n1)N1CCOCC1 | – | – | –
2.3 µM | 7.9 µM | O=C(NCCc1csc(-c2ccccc2)n1)c1ccccc1O | 18 | > 3 | –
– | 6.3 µM | O=C(NCCc1csc(-c2ccccc2)n1)c1ccc[nH]1 | – | – | –
0.16 µM | – | O=C(NCCc1csc(-c2cccc(Cl)c2)n1)N1CCCCC1 | 511 | – | –
1.9 µM | – | Cc1ccc(C(=O)NCCc2csc(-c3ccccc3)n2)o1 | 22 | – | –
– | 32 µM | O=S(=O)(NCCc1csc(-c2ccccc2)n1)N1CCCC1 | – | – | inhibition [5]: inactive
0.33 µM | – | N#Cc1ccc(-c2nc(CCNC(=O)N3CCCCC3)cs2)cc1 | 125 | – | –
1.9 µM | 3.2 µM | COc1cccc(C(=O)NCCc2csc(-c3ccccc3)n2)c1 | 26 | > 15 | –
5.3 µM | 40 µM | CC(C)C(=O)NCCc1csc(-c2ccccc2)n1 | 16 | > 1.2 | –
– | 0.12 µM | O=C(NCCc1csc(-c2ccccc2)n1)N1CCCCCC1 | – | – | –
0.76 µM | – | C#Cc1cccc(C(=O)NCCc2csc(-c3ccccc3)n2)c1 | 27 | – | –
2.5 µM | 5 µM | O=C(NCCc1csc(-c2ccccc2)n1)c1cc(Br)co1 | 12 | > 10 | –
– | 0.79 µM | N#Cc1cccc(C(=O)NCCc2csc(-c3ccccc3)n2)c1 | – | – | –
– | 40 µM | O=C(NCCc1csc(-c2cccnc2)n1)c1ccccc1 | – | – | –
– | 40 µM | Cc1ccc(C(=O)NCCc2csc(-c3ccccc3)n2)cc1 | – | 1.2 | inhibition at 10 µM [5]: < 50%
